Results taken from ChEMBL document CHEMBL1949558, “Hypoxylonols C-F, benzo[j]fluoranthenes from Hypoxylon truncatum” (J Nat Prod, 2012).

Key:
HUVEC = assay: Antiangiogenic activity in HUVEC assessed as inhibition of cell proliferation after 72 hrs by MTT assay; type: functional, cell-based; settings: Homo sapiens
Outline: (§1)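 Cells were purchased and seeded at 3000/well on collagen-coated plates for 3 h at 37 °C, 5% CO2: HUVECs in EGM-2, HUAECs in EGM-2MV. The medium was then swapped to 1% FBS-EBM-2 for 21 h. VEGF (1 nM) and samples were added for 72 h. Proliferation was read with WST-8 at 450 nm, and inhibition was expressed as IC50.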

[1] = Antiangiogenic activity in HUAEC assessed as inhibition of cell proliferation after 72 hrs by MTT assay; type: functional; settings: Homo sapiens; outline: as §1

Structure (SMILES) | IC50 (HUVEC) [µM] | IC50 [1] [µM]
CCO[C@H]1C[C@H](O)C2=C3c4cccc(O)c4C(=O)C[C@@H]3c3ccc(O)c1c32 [HYPOXYLONOL A] | 15 | 16
CO[C@H]1C[C@H](O)C2=C3c4cccc(O)c4C(=O)C[C@@H]3c3ccc(O)c1c32 [HYPOXYLONOL B] | 24 | 24
O=C1C[C@H]2C(=C3c4c2ccc(O)c4[C@@H](O)C[C@@H]3O)c2cccc(O)c21 [HYPOXYLONOL C] | 21 | 16
CCO[C@@H]1C[C@H](O)C2=C3c4cccc(O)c4C(=O)C[C@@H]3c3ccc(O)c1c32 [HYPOXYLONOL D] | 6.9 | 6.1
CO[C@@H]1C[C@H](O)C2=C3c4cccc(O)c4C(=O)C[C@@H]3c3ccc(O)c1c32 [HYPOXYLONOL E] | 7.4 | 4.1
O=C1C[C@H]2C(=C3c4c2ccc(O)c4[C@H](O)C[C@@H]3O)c2cccc(O)c21 [HYPOXYLONOL F] | 17 | 14
